Experimental data as given in ChEMBL document CHEMBL3588757, “Structure-based design, synthesis and biological testing of piperazine-linked bis-epipodophyllotoxin etoposide analogs” (Bioorg Med Chem, 2015).
Active and inactive are the calls of the source. The rule behind the calls is not given here.

Legend:
[1] = test system: K562; assay: Induction of DNA double strand breaks in human K562 cells assessed as increase in gamma-H2AX level at 25 uM after 4 hrs by chemiluminescence analysis; assay type: functional, cell-based
Summary of the method: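 K562 cells (3.4 × 10^5/mL) exposed 4 h at 37 °C to 25 µM drug or DMSO. Lysed in Tris pH 6.7/SDS buffer; 50 µg protein on 14% SDS-PAGE, PVDF blot. Rabbit anti-γH2AX (1:1000, overnight), GAPDH loading control, HRP secondary. Chemiluminescence imaged by CCD.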

[2] = test system: HCT-15; assay: Cytotoxicity against human HCT15 cells assessed as cell growth at 50 uM by SRB assay; assay type: functional; conditions: read-out: Activity
Summary of the method: (§1)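 Measured in the NCI-60 human tumour cell line panel using five-dose testing. Growth was recorded at each dose for each cell line, and a GI50 was derived for each line.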

[3] = test system: SNB-75; assay: Cytotoxicity against human SNB75 cells assessed as cell growth at 50 uM by SRB assay; assay type: functional; conditions: read-out: Activity
[4] = test system: A498; assay: Cytotoxicity against human A498 cells assessed as cell growth at 50 uM by SRB assay; assay type: functional; conditions: read-out: Activity
[5] = Cytotoxicity against human Hs578T cells assessed as cell growth at 50 uM by SRB assay; assay type: functional; conditions: Hs-578T, read-out: Activity; summary of the method: as §1
[6] = test system: RPMI-8226; assay: Cytotoxicity against human RPMI8226 cells by SRB assay; assay type: functional
Summary of the method: (§2)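 NCI-60 panel screen; 5-dose testing giving GI50 per cell line, plus a single 10 µM one-dose test. Method details not given beyond the NCI screen.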

[7] = test system: A549; assay: Cytotoxicity against human A549/ATCC cells by SRB assay; assay type: functional
[8] = test system: HOP-62; assay: Cytotoxicity against human HOP62 cells by SRB assay; assay type: functional; summary of the method: as §1
[9] = test system: HCT-15; assay: Cytotoxicity against human HCT15 cells by SRB assay; assay type: functional; summary of the method: as §1
[10] = test system: KM12; assay: Cytotoxicity against human KM12 cells by SRB assay; assay type: functional; summary of the method: as §2
[11] = test system: U-251; assay: Cytotoxicity against human U251 cells by SRB assay; assay type: functional; summary of the method: as §2
[12] = test system: SK-MEL-5; assay: Cytotoxicity against human SK-MEL-5 cells by SRB assay; assay type: functional; summary of the method: as §2
[13] = test system: OVCAR-5; assay: Cytotoxicity against human OVCAR5 cells by SRB assay; assay type: functional; summary of the method: as §2
[14] = test system: 786-0; assay: Cytotoxicity against human 786-0 cells by SRB assay; assay type: functional
[15] = test system: A498; assay: Cytotoxicity against human A498 cells by SRB assay; assay type: functional
[16] = test system: T47D; assay: Cytotoxicity against human T47D cells by SRB assay; assay type: functional; summary of the method: as §2
[17] = test system: MDA-MB-468; assay: Cytotoxicity against human MDA-MB-468 cells by SRB assay; assay type: functional; summary of the method: as §2
[18] = test system: SR; assay: Cytotoxicity against human SR cells assessed as cell growth at 0.005 uM by SRB assay; assay type: functional; conditions: read-out: Activity
[19] = test system: SF-295; assay: Cytotoxicity against human SF295 cells assessed as cell growth at 0.005 uM by SRB assay; assay type: functional; conditions: read-out: Activity
[20] = test system: SK-MEL-2; assay: Cytotoxicity against human SK-MEL-2 cells assessed as cell growth at 0.005 uM by SRB assay; assay type: functional; conditions: read-out: Activity
[21] = test system: HCT-15; assay: Cytotoxicity against human HCT15 cells assessed as cell growth at 0.05 uM by SRB assay; assay type: functional; conditions: read-out: Activity; summary of the method: as §1
[22] = test system: 786-0; assay: Cytotoxicity against human 786-0 cells assessed as cell growth at 0.05 uM by SRB assay; assay type: functional; conditions: read-out: Activity
[23] = test system: CAKI-1; assay: Cytotoxicity against human Caki1 cells assessed as cell growth at 0.05 uM by SRB assay; assay type: functional; conditions: read-out: Activity
[24] = test system: PC-3; assay: Cytotoxicity against human PC3 cells assessed as cell growth at 0.05 uM by SRB assay; assay type: functional; conditions: read-out: Activity
[25] = test system: NCI-H23; assay: Cytotoxicity against human NCI-H23 cells assessed as cell growth at 0.5 uM by SRB assay; assay type: functional; conditions: read-out: Activity
[26] = test system: SF-268; assay: Cytotoxicity against human SF268 cells assessed as cell growth at 0.5 uM by SRB assay; assay type: functional; conditions: read-out: Activity
[27] = test system: LOX IMVI; assay: Cytotoxicity against human LOXIMVI cells assessed as cell growth at 0.5 uM by SRB assay; assay type: functional; conditions: read-out: Activity
[28] = test system: MCF7; assay: Cytotoxicity against human MCF7 cells assessed as cell growth at 0.5 uM by SRB assay; assay type: functional; conditions: read-out: Activity
[29] = test system: NCI-H23; assay: Cytotoxicity against human NCI-H23 cells assessed as cell growth at 5 uM by SRB assay; assay type: functional; conditions: read-out: Activity
[30] = test system: COLO 205; assay: Cytotoxicity against human COLO205 cells assessed as cell growth at 5 uM by SRB assay; assay type: functional; conditions: read-out: Activity
[31] = test system: MDA-MB-435; assay: Cytotoxicity against human MDA-MB-435 cells assessed as cell growth at 5 uM by SRB assay; assay type: functional; conditions: read-out: Activity
[32] = test system: OVCAR-4; assay: Cytotoxicity against human OVCAR4 cells assessed as cell growth at 5 uM by SRB assay; assay type: functional; conditions: read-out: Activity
[33] = test system: A498; assay: Cytotoxicity against human A498 cells assessed as cell growth at 5 uM by SRB assay; assay type: functional; conditions: read-out: Activity
[34] = test system: PC-3; assay: Cytotoxicity against human PC3 cells assessed as cell growth at 5 uM by SRB assay; assay type: functional; conditions: read-out: Activity
[35] = read-out: LC50 (the source's name)
[36] = read-out: pLC50 (the source's name) (converted)

In the case of `COc1cc([C@@H]2c3cc4c(cc3[C@@H](NC(=O)CN3CCN(CCCCCCCCCCN5CCN(CC(=O)N[C@@H]6c7cc8c(cc7[C@@H](c7cc(OC)c(O)c(OC)c7)[C@H]7C(=O)OC[C@@H]76)OCO8)CC5)CC3)[C@H]3COC(=O)[C@H]23)OCO4)cc(OC)c1O`, the Activity [1] is reported as “Active”, the growth at 50 µM [2] is reported as -64% and the growth at 50 µM [3] is reported as -26%. It also gave a growth at 50 µM [4] of -97%, a growth at 50 µM [5] of -22% and a GI50 ([6]; read-out: GI50) of 16.3 nM. The CC50 [6, 35] was over 50000 nM, the TGI ([6]; read-out: TGI) was 369 nM and the GI50 ([6]; read-out: pGI50 (converted)) was 16.2 nM. The CC50 [6, 36] was over 50100 nM, the TGI ([6]; read-out: pTGI (converted)) was 372 nM and the GI50 ([7]; read-out: GI50) was 17.2 nM. The CC50 [7, 35] was over 50000 nM, the TGI ([7]; read-out: TGI) was 883 nM and the GI50 ([7]; read-out: pGI50 (converted)) was 17.4 nM. It also gave a CC50 [7, 36] of over 50100 nM, a TGI ([7]; read-out: pTGI (converted)) of 891 nM and a GI50 ([8]; read-out: GI50) of 43.8 nM. For the same compound, the TGI ([8]; read-out: TGI) was 863 nM, the GI50 ([8]; read-out: pGI50 (converted)) was 43.6 nM and the TGI ([8]; read-out: pTGI (converted)) was 871 nM. For the same compound, the GI50 ([9]; read-out: GI50) was 359 nM, the CC50 [9, 35] was 3390 nM and the TGI ([9]; read-out: TGI) was 1240 nM. For the same compound, the GI50 ([9]; read-out: pGI50 (converted)) was 363 nM, the CC50 [9, 36] was 3390 nM and the TGI ([9]; read-out: pTGI (converted)) was 1230 nM. It also gave a GI50 ([10]; read-out: GI50) of 892 nM, a CC50 [10, 35] of over 50000 nM and a TGI ([10]; read-out: TGI) of 2950 nM. For the same compound, the GI50 ([10]; read-out: pGI50 (converted)) was 891 nM, the CC50 [10, 36] was over 50100 nM and the TGI ([10]; read-out: pTGI (converted)) was 2950 nM. For the same compound, the GI50 ([11]; read-out: GI50) was 532 nM, the CC50 [11, 35] was 23400 nM and the TGI ([11]; read-out: TGI) was 6270 nM. The GI50 ([11]; read-out: pGI50 (converted)) was 537 nM, the CC50 [11, 36] was 23400 nM and the TGI ([11]; read-out: pTGI (converted)) was 6310 nM. For the same compound, the GI50 ([12]; read-out: GI50) was 5240 nM, the CC50 [12, 35] was 35400 nM and the TGI ([12]; read-out: TGI) was 13600 nM. The GI50 ([12]; read-out: pGI50 (converted)) was 5250 nM, the CC50 [12, 36] was 35500 nM and the TGI ([12]; read-out: pTGI (converted)) was 13500 nM. For the same compound, the GI50 ([13]; read-out: GI50) was 830 nM, the CC50 [13, 35] was 19500 nM and the TGI ([13]; read-out: TGI) was 5650 nM. The GI50 ([13]; read-out: pGI50 (converted)) was 832 nM, the CC50 [13, 36] was 19500 nM and the TGI ([13]; read-out: pTGI (converted)) was 5620 nM. For the same compound, the GI50 ([14]; read-out: GI50) was 209 nM, the CC50 [14, 35] was 18700 nM and the TGI ([14]; read-out: TGI) was 2340 nM. It also gave a GI50 ([14]; read-out: pGI50 (converted)) of 209 nM, a CC50 [14, 36] of 18600 nM and a TGI ([14]; read-out: pTGI (converted)) of 2340 nM. It also gave a CC50 [15, 35] of 14600 nM, a GI50 ([15]; read-out: pGI50 (converted)) of 513 nM and a CC50 [15, 36] of 14800 nM. For the same compound, the TGI ([15]; read-out: pTGI (converted)) was 3550 nM, the GI50 ([16]; read-out: GI50) was 463 nM and the CC50 [16, 35] was over 50000 nM. It also gave a TGI ([16]; read-out: TGI) of 9740 nM, a GI50 ([16]; read-out: pGI50 (converted)) of 468 nM and a CC50 [16, 36] of over 50100 nM. For the same compound, the TGI ([16]; read-out: pTGI (converted)) was 9770 nM, the GI50 ([17]; read-out: GI50) was 844 nM and the CC50 [17, 35] was 16900 nM. It also gave a TGI ([17]; read-out: TGI) of 2620 nM, a GI50 ([17]; read-out: pGI50 (converted)) of 851 nM and a CC50 [17, 36] of 17000 nM. It also gave a TGI ([17]; read-out: pTGI (converted)) of 2630 nM, a growth at 0.005 µM [18] of 98% and a growth at 0.005 µM [19] of 92%. The growth at 0.005 µM [20] was 99%, the growth at 0.05 µM [21] was 80% and the growth at 0.05 µM [22] was 89%. For the same compound, the growth at 0.05 µM [23] was 89%, the growth at 0.05 µM [24] was 89% and the growth at 0.5 µM [25] was 25%. The growth at 0.5 µM [26] was 49%, the growth at 0.5 µM [27] was 21% and the growth at 0.5 µM [28] was 30%. The growth at 5 µM [29] was -35%, the growth at 5 µM [30] was -13% and the growth at 5 µM [31] was -60%. For the same compound, the growth at 5 µM [32] was -28%, the growth at 5 µM [33] was -9% and the growth at 5 µM [34] was 17%.
